Laboratory results published in ChEMBL document CHEMBL1158283, “Four new bioactive manzamine-type alkaloids from the Philippine marine sponge Xestospongia ashmorica” (1996).
Converted amounts (≈) assume the structure as drawn.

Key:
Format in all cases: functional
Spodoptera littoralis [1] = assay: Insecticidal activity against Spodoptera littoralis neonate larvae assessed as inhibition of larval growth at 132 ppm administered with artificial diet after 6 days by chronic feeding experiment relative to control; settings: 144 h
How it was run: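 Neonate S. littoralis larvae (n = 20) from a laboratory colony, fed artificial diet spiked at 132 ppm for 6 days; survival and weight of surviving larvae recorded and expressed as growth inhibition versus untreated controls.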

L5178Y = assay: Cytotoxicity against mouse L5178Y cells after 72 hrs by MTT assay; settings: read-out: ED50 (the source's name)
How it was run: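 L5178y mouse lymphoma cells in Eagle's MEM plus 10% horse serum, roller tube culture; cultures started at 5×1000 cells/mL, exposed to 0.3–20 μg/mL, incubated 72 h at 37 °C. Growth assessed by MTT assay and by cell counting; ED50 reported in μg/mL.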

Spodoptera littoralis [2] = assay: Insecticidal activity against Spodoptera littoralis neonate larvae assessed as inhibition of larval growth drug administered with artificial diet after 6 days by chronic feeding experiment
How it was run: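 Dose-response feeding assay: neonate S. littoralis larvae (n = 20) held 6 days on artificial diet spiked at 26–132 ppm; survival and surviving-larva weights compared with controls, ED50 (ppm) derived by probit analysis of the dose-response curve.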

Bacillus subtilis = assay: Antibacterial activity against Bacillus subtilis 168 at 100 ug after 24 hrs by agar plate diffusion assay; settings: Bacillus subtilis, 168, 24 h; read-out: IZ
How it was run: (§1)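 Sterile susceptibility disks (5 mm diameter) loaded with 100 μg compound, placed on agar plates seeded with test bacterium (B. subtilis 168, S. aureus ATCC 25923, E. coli ATCC 25922); plates incubated 24 h at 37 °C, then inhibition zone diameter read.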

Staphylococcus aureus = assay: Antibacterial activity against Staphylococcus aureus ATCC 25923 at 100 ug after 24 hrs by agar plate diffusion assay; settings: ATCC 25923, 24 h, read-out: IZ; how it was run: as §1

SMILES | inhibition at 132 ppm (Spodoptera littoralis [1]) [%] | EC50 (L5178Y) [µg/mL] | ED50 (Spodoptera littoralis [2]) [ppm] | zone of inhibition at 100 µg/disc (Bacillus subtilis) [mm] | zone of inhibition at 100 µg/disc (Staphylococcus aureus) [mm]
O=C1CCCN2[C@@H](CC1)C[C@]13CN4CCCC/C=C\CC[C@](O)(C=C(c5nccc6c5[nH]c5ccccc56)C1CC4)[C@H]23 (some centres undefined) [MANZAMINE E] | 0 | 6.6 (≈ 11.7 µM) |  |  | 
O[C@]12C=C(c3nccc4c3[nH]c3ccccc34)[C@@H]3CCN(CCCC/C=C\CC1)C[C@@]31CC/C=C\CCCCN[C@H]12 [MANZAMINE J] | 2 | 25 (≈ 45.4 µM) |  |  | 
[O-][N+]1=C(C2=C[C@@]3(O)CC/C=C\CCCCN4CC[C@@H]2[C@]2(C[C@@H]5/C=C\CCCCN5[C@H]23)C4)c2[nH]c3ccccc3c2CC1 | 26.4 | 1.6 (≈ 2.82 µM) |  |  | 
[O-][n+]1ccc2c([nH]c3ccccc32)c1C1=C[C@@]2(O)CC/C=C\CCCCN3CC[C@@H]1[C@]1(C[C@@H]4/C=C\CCCCN4[C@H]12)C3 | 9.5 | 1.6 (≈ 2.83 µM) |  |  | 
O[C@]12C=C(c3nccc4c3[nH]c3ccccc34)[C@@H]3CCN(CCCC/C=C\CC1)C[C@@]31C[C@@H]3/C=C\CCCCN3[C@H]12 [MANZAMINE A] | 80 | 1.8 (≈ 3.28 µM) | 35 | 7 | 7
[O-][n+]1ccc2c([nH]c3ccccc32)c1C1=C[C@@]2(O)CC/C=C\CCCCN3CC[C@@H]1[C@]1(CC/C=C\CCCCN[C@H]12)C3 | 16.2 | 3.2 (≈ 5.65 µM) |  |  | 
O=C1CCCN2[C@@H](CC1)C[C@]13CN4CCCC/C=C\CC[C@](O)(C=C(c5nccc6c5[nH]c5c(O)cccc56)C1CC4)[C@H]23 (some centres undefined) [MANZAMINE F] | 50.6 | 2.3 (≈ 3.96 µM) |  |  | 
O[C@]12C=C(c3nccc4c3[nH]c3ccccc34)C3CCN(CCCC/C=C\CC1)C[C@@]31C[C@]34CC[C@H](CCCN3[C@H]12)O4 (some centres undefined) [6-Deoxymanzamine X] | 18.5 | 1.8 (≈ 3.19 µM) |  |  | 
